In ChEMBL document CHEMBL1145015, “Structure-activity relationships of 1,2,4-benzotriazine 1,4-dioxides as hypoxia-selective analogues of tirapazamine” (J Med Chem, 2003):

Tests used:
[1] = Partition coefficient (logP); assay type: physicochemical; details: octanol/water
Summary of the method: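 Octanol/water partition at pH 7.4, measured by low-volume shake flask. Drug in both the octanol and buffer phases quantified by HPLC.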

SCC-7 [2] = assay: Inhibitory concentration against murine SCCVII cell line under hypoxic condition; assay type: functional, cell-based; details: Mus musculus
Summary of the method: (§1)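 SRB proliferation assay in 96-well plates. SCCVII (200 cells) or HT-29 (1000 cells) seeded in αMEM + 10% FCS with glucose (17 mM final) and 100 μM 2'-deoxycytidine, then attached for 3 h. Cells exposed for 4 h at 37 °C to 2-fold serial dilutions in triplicate, either oxic (20% O2, 5% CO2) or in an anaerobic chamber (<0.001% O2). After washing, cells grew for 5 (oxic) or 6 (anoxic) days before SRB staining. IC50 values are the mean of three independent experiments.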

SCC-7 [3] = assay: Inhibitory concentration against murine SCCVII cell line under aerobic condition; assay type: functional, cell-based; details: Mus musculus; summary of the method: as §1
SCC-7 [4] = assay: Interexperimental ratio of hypoxic TPZ C10 to hypoxic BTO C10 using murine SCCVII cell line; assay type: functional, Mus musculus
HT-29 [5] = assay: Inhibitory concentration against human adenocarcinoma HT-29 cell line under hypoxic condition; assay type: functional, cell-based; summary of the method: as §1
HT-29 [6] = assay: Inhibitory concentration against human adenocarcinoma HT-29 cell line under aerobic condition; assay type: functional, cell-based; summary of the method: as §1
HT-29 [7] = assay: Interexperimental ratio of hypoxic TPZ C10 to hypoxic BTO C10 using human adenocarcinoma HT-29 cell line; assay type: functional
[8] = Interexperimental difference between the hypoxic and aerobic cytotoxicity using human adenocarcinoma HT-29 cell line; assay type: functional
[9] = Interexperimental difference between the hypoxic and aerobic cytotoxicity using murine SCCVII cell line; assay type: functional, SCC-7
[10] = Concentration required to reduce plating efficiency to 10 percent of controls, under aerobic conditions in mouse SCCVII tumor cells.; assay type: functional, SCC-7
Summary of the method: (§2)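 SCCVII cells plated in glass dishes (2×10^5 to 1×10^6 per dish) 1–2 days ahead. Drug freshly dissolved, given in complete medium for 1 h at 37 °C with shaking. Hypoxia (<200 ppm O2) by repeated evacuation/flushing with 95% N2 + 5% CO2; aerobic controls flushed with 95% air + 5% CO2. Cells washed, trypsinized, replated. Crystal violet stain after 10–14 days, >50-cell colonies scored. C10 is the concentration giving 10% of control plating efficiency.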

[11] = Concentration required to reduce plating efficiency to 10 percent of controls, under hypoxic conditions in mouse SCCVII tumor cells.; assay type: functional, SCC-7; summary of the method: as §2
[12] = Intraexperimental ratio of hypoxic TPZ C10 to hypoxic BTO C10 in mouse SCCVII tumor cells.; assay type: functional, SCC-7
Summary of the method: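 Computed within each experiment from the clonogenic SCCVII assay (1 h drug exposure, hypoxia <200 ppm O2 by gas evacuation/flushing, colony counting after 10–14 days). RHT = C10 of TPZ under hypoxia divided by C10 of the analogue under hypoxia.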

[13] = Intraexperimental difference between the hypoxic and aerobic cytotoxicity in mouse SCCVII tumor cells; assay type: functional, SCC-7
Summary of the method: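 Clonogenic SCCVII survival after 1 h drug exposure at 37 °C, either hypoxic (<200 ppm O2, 95% N2/5% CO2) or aerobic (95% air/5% CO2). Colonies of >50 cells counted after 10–14 days. HCR = aerobic C10 / hypoxic C10, with both values from the same experiment.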

`Nc1n[n+]([O-])c2ccccc2[n+]1[O-]` [TIRAPAZAMINE] gave a logP [1] of -0.34, an IC50 (SCC-7 [2]) of 2.4 µM and an IC50 (SCC-7 [3]) of 71.7 µM. The RHT (SCC-7 [4]) was 1, the IC50 (HT-29 [5]) was 5.3 µM and the IC50 (HT-29 [6]) was 196 µM. It also gave an RHT (HT-29 [7]) of 1, an HCR [8] of 37 and an HCR [9] of 32.9. The C10 [10] was 2644 µM, the C10 [11] was 10.2 µM and the RHT [12] was 1. The HCR [13] was 258.
